Source: ChEMBL document CHEMBL4038284, “Synthesis of novel quinoline-based 4,5-dihydro-1H-pyrazoles as potential anticancer, antifungal, antibacterial and antiprotozoal agents” (Eur J Med Chem, 2017)
Converted amounts (≈) assume the structure as drawn.

Columns and labels:
Format in all cases: functional
NCI-H522 = assay: Growth inhibition of human NCI-H522 cells incubated for 48 hrs by sulforhodamine B assay; conditions: NCI-H522, 48 h; for CC50: read-out: LC50 (the source's name)
In short: (§1)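 NCI 60-line screen. Cells in RPMI-1640 with 5% FBS and 2 mM L-glutamine, preincubated 24 h, then time-zero plates TCA-fixed. Compounds from DMSO stocks given at five final concentrations (100, 10, 1.0, 0.1, 0.01 µM) for 48 h at 37 °C, 5% CO2. Cells fixed with 10% TCA, SRB-stained, read at 515 nm. GI50 is the concentration giving 50% lower net protein increase versus control.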

MCF7 = assay: Growth inhibition of human MCF7 cells incubated for 48 hrs by sulforhodamine B assay; conditions: MCF7, 48 h; for CC50: read-out: LC50 (the source's name); in short: as §1
CCRF-CEM = assay: Growth inhibition of human CCRF-CEM cells incubated for 48 hrs by sulforhodamine B assay; conditions: for CC50: read-out: LC50 (the source's name); in short: as §1
NCI-H460 = assay: Growth inhibition of human NCI-H460 cells incubated for 48 hrs by sulforhodamine B assay; conditions: NCI-H460, 48 h; for CC50: read-out: LC50 (the source's name)
In short: (§2)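 Five-dose NCI SRB assay at 100, 10, 1.0, 0.1 and 0.01 μM for 48 h at 37 °C, 5% CO2. Medium was RPMI-1640 with 5% FBS and 2 mM glutamine. Time-zero plates were TCA-fixed at compound addition, A515 read after SRB staining. GI50 was solved from [(Ti−Tz)/(C−Tz)]×100 = 50. Values beyond the tested range are given as > or <.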

UACC-62 = assay: Growth inhibition of human UACC62 cells incubated for 48 hrs by sulforhodamine B assay; conditions: UACC-62, 48 h; for CC50: read-out: LC50 (the source's name); in short: as §1
SK-MEL-28 = assay: Growth inhibition of human SK-MEL-28 cells incubated for 48 hrs by sulforhodamine B assay; conditions: SK-MEL-28, 48 h; for CC50: read-out: LC50 (the source's name)
In short: (§3)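 NCI-60 panel cells grown in RPMI-1640 with 5% FBS and 2 mM L-glutamine, preincubated 24 h at 37 °C/5% CO2. Time-zero plates were TCA-fixed at compound addition. DMSO stocks were diluted in medium and tested at five final concentrations (100, 10, 1.0, 0.1, 0.01 µM) for 48 h. Cells were TCA-fixed, stained with SRB and read at 515 nm. GI50 = 50% lower net protein increase versus control.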

U-251 = assay: Growth inhibition of human U251 cells incubated for 48 hrs by sulforhodamine B assay; conditions: U-251, 48 h; for CC50: read-out: LC50 (the source's name); in short: as §3
Malme-3M = assay: Growth inhibition of human MALME-3M cells incubated for 48 hrs by sulforhodamine B assay; conditions: for CC50: read-out: LC50 (the source's name); in short: as §2
HL-60(TB) = assay: Growth inhibition of human HL-60(TB) cells incubated for 48 hrs by sulforhodamine B assay; conditions: HL-60, 48 h; for CC50: read-out: LC50 (the source's name); in short: as §1
RXF 393 = assay: Growth inhibition of human RXF393 cells incubated for 48 hrs by sulforhodamine B assay; conditions: RXF 393, 48 h; for CC50: read-out: LC50 (the source's name); in short: as §2
Staphylococcus aureus [1] = assay: Bactericidal activity against vancomycin-intermediate Staphylococcus aureus after 24 hrs by resazurin dye based microdilution assay
Escherichia coli = assay: Bactericidal activity against Escherichia coli ATCC 25922 after 24 hrs by resazurin dye based microdilution assay; conditions: ATCC 25922, 24 h
Klebsiella pneumoniae = assay: Bactericidal activity against carbapenemase positive Klebsiella pneumoniae BAA 1705 after 24 hrs by resazurin dye based microdilution assay; conditions: BAA 1705, 24 h
Staphylococcus aureus [2] = assay: Bactericidal activity against methicillin-resistant Staphylococcus aureus ATCC 43300 after 24 hrs by resazurin dye based microdilution assay; conditions: ATCC 43300, 24 h
In short: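 3 µL of each dilution with no visible growth was plated onto trypticase agar. Gentamicin as control. Duplicate, replicated at least three times.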

Staphylococcus aureus [3] = assay: Bactericidal activity against methicillin-sensitive Staphylococcus aureus ATCC 25923 after 24 hrs by resazurin dye based microdilution assay; conditions: ATCC 25923, 24 h

SMILES | GI50 (NCI-H522) | CC50 (NCI-H522) | GI50 (MCF7) | CC50 (MCF7) | GI50 (CCRF-CEM) | CC50 (CCRF-CEM) | GI50 (NCI-H460) | CC50 (NCI-H460) | GI50 (UACC-62) | CC50 (UACC-62) | GI50 (SK-MEL-28) | CC50 (SK-MEL-28) | GI50 (U-251) | CC50 (U-251) | GI50 (Malme-3M) | CC50 (Malme-3M) | GI50 (HL-60(TB)) | CC50 (HL-60(TB)) | GI50 (RXF 393) | CC50 (RXF 393) | further results
COc1cc(C(=O)/C=C/c2cccc(Nc3ccnc4cc(Cl)ccc34)c2)cc(OC)c1OC | 0.59 µM | 6.23 µM | 0.61 µM | 5.24 µM | 0.36 µM | > 100 µM | 1.91 µM | > 100 µM | 1.03 µM | 5.4 µM | 1.51 µM | 5.98 µM | 0.91 µM | 5.19 µM | 1.46 µM | 7.8 µM | 1.82 µM | > 100 µM | 1.08 µM | 5.67 µM | 
COc1ccc(C2=NN(C=O)C(c3cccc(Nc4ccnc5cc(Cl)ccc45)c3)C2)cc1 (centres undefined) | 1.33 µM | 61.9 µM | 1.59 µM | > 100 µM | 2.14 µM | > 100 µM | 2.73 µM | > 100 µM | 2.41 µM | 68.1 µM | 8.12 µM | 67.1 µM | 2.77 µM | 51.1 µM | 2.04 µM | > 100 µM | 2.03 µM | 33.6 µM | 1.66 µM | 59.2 µM | 
O=Cc1cccc(Nc2ccnc3cc(Cl)ccc23)c1 |  |  |  |  |  |  |  |  |  |  |  |  |  |  |  |  |  |  |  |  | MBC (Staphylococcus aureus [1]): 500 mg/L (≈ 1770 µM); MBC (Escherichia coli): 500 mg/L (≈ 1770 µM); MBC (Klebsiella pneumoniae): > 1000 mg/L; MBC (Staphylococcus aureus [2]): > 1000 mg/L; MBC (Staphylococcus aureus [3]): 500 mg/L (≈ 1770 µM)
COc1cccc2c1C(=O)c1c(O)c3c(c(O)c1C2=O)C[C@@](O)(C(=O)CO)C[C@@H]3O[C@H]1C[C@H](N)[C@H](O)[C@H](C)O1 [DOXORUBICIN] | 0.03 µM | 2.8 µM | 0.04 µM | 64.1 µM | 0.08 µM | 100 µM | 0.02 µM |  | 0.14 µM | 1.31 µM | 0.21 µM |  | 0.04 µM |  | 0.12 µM |  | 0.12 µM |  | 0.1 µM |  | 
O=CN1N=C(c2ccc(Cl)cc2)CC1c1cccc(Nc2ccnc3cc(Cl)ccc23)c1 (centres undefined) | 1.12 µM | 66.7 µM | 0.87 µM | > 100 µM | 1.42 µM | > 100 µM | 1.86 µM | > 100 µM | 1.14 µM | 87.8 µM | 3.15 µM | > 100 µM | 2.47 µM | 53.9 µM | 1.27 µM | 76.6 µM | 1.27 µM | > 100 µM | 1.4 µM | > 100 µM | 
COc1ccc(C(=O)/C=C/c2cccc(Nc3ccnc4cc(Cl)ccc34)c2)cc1 | 1.88 µM | > 100 µM | 1.82 µM | > 100 µM | 2.88 µM | > 100 µM | 2.23 µM | > 100 µM | 1.19 µM | > 100 µM | 1.87 µM | > 100 µM | 1.73 µM | 23.7 µM | 1.79 µM | > 100 µM | 2.98 µM | > 100 µM | 1.82 µM | > 100 µM | 
